Data taken from ChEMBL document CHEMBL3286162, “Synthesis and anticancer activity of novel quinoline-docetaxel analogues” (Bioorg Med Chem Lett, 2014).

What was measured:
MCF7 [1] = assay: Antiproliferative against human MCF7 cells after 72 hrs by MTT assay; format: functional, cell-based; settings: MCF7, 72 h
Procedure, shortened: (§1)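 MTT cytotoxicity assay with 72 h continuous exposure of cells to test compounds, run alongside docetaxel as positive control. The panel comprised four parental human cancer lines (HeLa, A549, A2780, MCF-7) and two drug-resistant sublines (A2780-MDR, MCF-7-MDR).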

A2780 [2] = assay: Antiproliferative against human A2780 cells after 72 hrs by MTT assay; format: functional, cell-based; settings: A2780, 72 h; procedure, shortened: as §1
MCF7 [3] = assay: Antiproliferative against multidrug-resistant human MCF7 cells after 72 hrs by MTT assay; format: functional, cell-based; settings: MCF7, 72 h; procedure, shortened: as §1
A549 [4] = assay: Antiproliferative against human A549 cells after 72 hrs by MTT assay; format: functional, cell-based; settings: A549, 72 h; procedure, shortened: as §1
MCF7 [5] = assay: Ratio of docetaxel IC50 to compound IC50 for human MCF7 cells after 72 hrs by MTT assay; format: functional
HeLa [6] = assay: Antiproliferative against human HeLa cells after 72 hrs by MTT assay; format: functional, cell-based; procedure, shortened: as §1
A2780 [7] = assay: Antiproliferative against multidrug-resistant human A2780 cells after 72 hrs by MTT assay; format: functional, cell-based; settings: A2780, 72 h; procedure, shortened: as §1
HeLa [8] = assay: Ratio of docetaxel IC50 to compound IC50 for human HeLa cells after 72 hrs by MTT assay; format: functional
A549 [9] = assay: Ratio of docetaxel IC50 to compound IC50 for human A549 cells after 72 hrs by MTT assay; format: functional
A2780 [10] = assay: Ratio of docetaxel IC50 to compound IC50 for human A2780 cells after 72 hrs by MTT assay; format: functional
MCF7 [11] = assay: Ratio of docetaxel IC50 to compound IC50 for multidrug-resistant human MCF7 cells after 72 hrs by MTT assay; format: functional

Row | IC50 (MCF7 [1]) [nM] | IC50 (A2780 [2]) [nM] | IC50 (MCF7 [3]) [nM] | IC50 (A549 [4]) [nM] | IC50 (HeLa [6]) [nM] | IC50 (A2780 [7]) [nM] | Structure (SMILES) | Ratio IC50 (MCF7 [5]) | Ratio IC50 (HeLa [8]) | Ratio IC50 (A549 [9]) | Ratio IC50 (A2780 [10]) | Ratio IC50 (MCF7 [11])
1 | 12.8 | 32.9 | 25.6 | 33.4 | 39 | 43.9 | COc1cc(C(=O)O[C@@H](C(=O)O[C@H]2C[C@@]3(O)[C@@H](OC(=O)c4ccccc4)[C@@H]4[C@]5(OC(C)=O)CO[C@@H]5C[C@H](O)[C@@]4(C)C(=O)[C@H](O)C(=C2C)C3(C)C)[C@@H](NC(=O)OC(C)(C)C)c2ccccc2)nc2ccccc12 | 2 | – | – | – | –
2 | 17.8 | 44.8 | 36.3 | 41.2 | 41 | 34.9 | CC(=O)O[C@@]12CO[C@@H]1C[C@H](O)[C@@]1(C)C(=O)[C@H](O)C3=C(C)[C@@H](OC(=O)[C@H](OC(=O)c4cnc5ccccc5c4)[C@@H](NC(=O)OC(C)(C)C)c4ccccc4)C[C@@](O)([C@@H](OC(=O)c4ccccc4)[C@H]21)C3(C)C | 2 | – | – | – | –
3 | 16.8 | 49.3 | 17.8 | 28.1 | 33.2 | 12.2 | CC(=O)O[C@@]12CO[C@@H]1C[C@H](O)[C@@]1(C)C(=O)[C@H](O)C3=C(C)[C@@H](OC(=O)[C@H](OC(=O)c4nccc5ccccc45)[C@@H](NC(=O)OC(C)(C)C)c4ccccc4)C[C@@](O)([C@@H](OC(=O)c4ccccc4)[C@H]21)C3(C)C | – | – | – | – | –
4 | 26.4 | 35 | 9.3 | 38.2 | 30.7 | 33.2 | CC(=O)O[C@@]12CO[C@@H]1C[C@H](O)[C@@]1(C)C(=O)[C@H](O)C3=C(C)[C@@H](OC(=O)[C@H](OC(=O)c4ccc5ccccc5n4)[C@@H](NC(=O)OC(C)(C)C)c4ccccc4)C[C@@](O)([C@@H](OC(=O)c4ccccc4)[C@H]21)C3(C)C | – | – | – | – | –
5 | 39.8 | 41.6 | 28.4 | 16 | 19.3 | 32.5 | CC(=O)O[C@@]12CO[C@@H]1C[C@H](O)[C@@]1(C)C(=O)[C@H](O)C3=C(C)[C@@H](OC(=O)[C@H](OC(=O)c4cc(-c5ccccc5)nc5ccccc45)[C@@H](NC(=O)OC(C)(C)C)c4ccccc4)C[C@@](O)([C@@H](OC(=O)c4ccccc4)[C@H]21)C3(C)C | – | – | 2 | – | –
6 | 30.7 | 23.1 | 8.8 | 38.8 | 34.6 | 30.2 | CC(=O)O[C@@]12CO[C@@H]1C[C@H](O)[C@@]1(C)C(=O)[C@H](O)C3=C(C)[C@@H](OC(=O)[C@H](OC(=O)c4ccc5ncccc5c4)[C@@H](NC(=O)OC(C)(C)C)c4ccccc4)C[C@@](O)([C@@H](OC(=O)c4ccccc4)[C@H]21)C3(C)C | – | – | – | – | 20
7 | 42 | 45.3 | 21.2 | 38.5 | 32.6 | 29.7 | CC(=O)O[C@@]12CO[C@@H]1C[C@H](O)[C@@]1(C)C(=O)[C@H](O)C3=C(C)[C@@H](OC(=O)[C@H](OC(=O)c4cn(C5CC5)c5cc(Cl)c(F)cc5c4=O)[C@@H](NC(=O)OC(C)(C)C)c4ccccc4)C[C@@](O)([C@@H](OC(=O)c4ccccc4)[C@H]21)C3(C)C | – | – | – | – | –
8 | 38.5 | 33 | 180 | 35.2 | 50.1 | 126 | CC(=O)O[C@@]12CO[C@@H]1C[C@H](O)[C@@]1(C)C(=O)[C@H](O)C3=C(C)[C@@H](OC(=O)[C@H](O)[C@@H](NC(=O)OC(C)(C)C)c4ccccc4)C[C@@](O)([C@@H](OC(=O)c4ccccc4)[C@H]21)C3(C)C [DOCETAXEL] | – | – | – | – | –

Second part, the compound before the results:

Row | Structure (SMILES) | IC50 (MCF7 [1]) [nM] | IC50 (A2780 [2]) [nM] | IC50 (MCF7 [3]) [nM] | IC50 (A549 [4]) [nM] | IC50 (HeLa [6]) [nM] | IC50 (A2780 [7]) [nM] | Ratio IC50 (MCF7 [5]) | Ratio IC50 (HeLa [8]) | Ratio IC50 (A549 [9]) | Ratio IC50 (A2780 [10]) | Ratio IC50 (MCF7 [11])
9 | CC(=O)O[C@H]1C(=O)[C@@]2(C)[C@H]([C@H](OC(=O)c3ccccc3)[C@]3(O)C[C@H](OC(=O)[C@H](OC(=O)c4cc(-c5ccccc5)nc5ccccc45)[C@@H](NC(=O)OC(C)(C)C)c4ccccc4)C(C)=C1C3(C)C)[C@]1(OC(C)=O)CO[C@@H]1C[C@@H]2O | 31.4 | 28.2 | 18.3 | 42.5 | 11.8 | 49.8 | – | 5 | – | – | –
10 | CC(=O)O[C@H]1C(=O)[C@@]2(C)[C@H]([C@H](OC(=O)c3ccccc3)[C@]3(O)C[C@H](OC(=O)[C@H](OC(=O)c4nccc5ccccc45)[C@@H](NC(=O)OC(C)(C)C)c4ccccc4)C(C)=C1C3(C)C)[C@]1(OC(C)=O)CO[C@@H]1C[C@@H]2O | 26.6 | 16.9 | 45.9 | 35.3 | 41.2 | 18.6 | – | – | – | 2 | –
11 | CC(=O)O[C@H]1C(=O)[C@@]2(C)[C@H]([C@H](OC(=O)c3ccccc3)[C@]3(O)C[C@H](OC(=O)[C@H](OC(=O)c4cnc5ccccc5c4)[C@@H](NC(=O)OC(C)(C)C)c4ccccc4)C(C)=C1C3(C)C)[C@]1(OC(C)=O)CO[C@@H]1C[C@@H]2O | 43.3 | 34.2 | 37.8 | 41 | 36.3 | 29 | – | – | – | – | –
12 | CC(=O)O[C@H]1C(=O)[C@@]2(C)[C@H]([C@H](OC(=O)c3ccccc3)[C@]3(O)C[C@H](OC(=O)[C@H](OC(=O)c4cn(C5CC5)c5cc(Cl)c(F)cc5c4=O)[C@@H](NC(=O)OC(C)(C)C)c4ccccc4)C(C)=C1C3(C)C)[C@]1(OC(C)=O)CO[C@@H]1C[C@@H]2O | 30.2 | 39.8 | 38.9 | 28.8 | 25.3 | 34.5 | – | – | – | – | –
13 | CC(=O)O[C@H]1C(=O)[C@@]2(C)[C@H]([C@H](OC(=O)c3ccccc3)[C@]3(O)C[C@H](OC(=O)[C@H](OC(=O)c4ccc5ncccc5c4)[C@@H](NC(=O)OC(C)(C)C)c4ccccc4)C(C)=C1C3(C)C)[C@]1(OC(C)=O)CO[C@@H]1C[C@@H]2O | 29.8 | 16.3 | 35.7 | 28.4 | 18.5 | 35.1 | – | – | – | 2 | –
14 | COc1cc(C(=O)O[C@@H](C(=O)O[C@H]2C[C@@]3(O)[C@@H](OC(=O)c4ccccc4)[C@@H]4[C@]5(OC(C)=O)CO[C@@H]5C[C@H](O)[C@@]4(C)C(=O)[C@H](OC(C)=O)C(=C2C)C3(C)C)[C@@H](NC(=O)OC(C)(C)C)c2ccccc2)nc2ccccc12 | 47.6 | 30.1 | 18.2 | 32.3 | 34.9 | 21.3 | – | – | – | – | –
15 | CC(=O)O[C@H]1C(=O)[C@@]2(C)[C@H]([C@H](OC(=O)c3ccccc3)[C@]3(O)C[C@H](OC(=O)[C@H](OC(=O)c4ccc5ccccc5n4)[C@@H](NC(=O)OC(C)(C)C)c4ccccc4)C(C)=C1C3(C)C)[C@]1(OC(C)=O)CO[C@@H]1C[C@@H]2O | 37.3 | 45.7 | 24.1 | 27.1 | 19.9 | 29.8 | – | – | – | – | –
